Experimental data reported in ChEMBL document CHEMBL1142063, “Synthesis of omeprazole analogues and evaluation of these as potential inhibitors of the multidrug efflux pump NorA of Staphylococcus aureus” (2007).

Assays:
[1] = test system: Staphylococcus aureus; assay: Increase in 16 ug/ml Norfloxacin accumulation in wild type Staphylococcus aureus SA1199 at 128 ug/ml after 20 mins; assay type: functional
In short: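 Mid-exponential SA-1199 cells were washed and resuspended in 50 mM sodium phosphate, pH 7.0. They were exposed at time zero to norfloxacin at one-quarter MIC, alone or with EPI at 128 μg/ml. At 5–20 min, cells were spun through silicone-paraffin oil into orthophosphoric acid. Lysate norfloxacin was measured by C18 HPLC with fluorescence detection (ex 240, em 280 nm) and normalized to BCA protein (ng/mg). Triplicate experiments, mean reported.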

[2] = test system: Staphylococcus aureus; assay: Increase in 16 ug/ml Norfloxacin accumulation in Staphylococcus aureus SA1199B mutant overexpressing NorA measured per milligram of cell protein at 128 ug/ml after 20 mins; assay type: functional, organism-based
In short: (§1)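 SA-1199B was grown to mid-exponential phase in MH broth (4–5 h, 37°C, shaken), then washed and resuspended in 50 mM sodium phosphate, pH 7.0. Cells got norfloxacin at one-quarter MIC, alone or with inhibitor at 128 μg/ml. At 5–20 min, cells were spun through silicone-paraffin oil into orthophosphoric acid. Norfloxacin was measured by HPLC fluorescence (ex 240/[…]) as ng/mg BCA protein. Means of triplicate experiments.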

[3] = test system: Staphylococcus aureus; assay: Increase in 16 ug/ml Norfloxacin accumulation in Staphylococcus aureus SA1199B mutant overexpressing NorA measured per mg of cell protein at 128 ug/ml after 5 mins; assay type: functional, organism-based; in short: as §1
[4] = test system: Staphylococcus aureus; assay: Increase in 5 ug ofloxacin antibacterial activity against Staphylococcus aureus SA1199B mutant overexpressing NorA at 128 ug/ml by disk diffusion method; assay type: functional
In short: (§2)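 Agar diffusion on Mueller-Hinton agar (adjusted to 20 μg/ml Ca²⁺ and 10 μg/ml Mg²⁺), used plain or with the efflux inhibitor incorporated at the stated concentration. Disks were 5 μg for the fluoroquinolones and 30 μg for chloramphenicol. Plates were incubated overnight at 37°C, and inhibition zone diameters were measured. Values are means of at least three independent experiments.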

[5] = test system: Staphylococcus aureus; assay: Increase in 30 ug chloramphenicol antibacterial activity against Staphylococcus aureus SA1199B mutant overexpressing NorA at 128 ug/ml by disk diffusion method; assay type: functional; in short: as §2
[6] = test system: Staphylococcus aureus; assay: Increase in 16 ug/ml Norfloxacin accumulation in Staphylococcus aureus SA1199B mutant overexpressing NorA at 128 ug/ml after 20 mins; assay type: functional; in short: as §1
[7] = test system: Staphylococcus aureus; assay: Increase in 5 ug moxifloxacin antibacterial activity against Staphylococcus aureus SA1199B mutant overexpressing NorA at 128 ug/ml by disk diffusion method; assay type: functional; in short: as §2
[8] = test system: Staphylococcus aureus; assay: Increase in 5 ug Norfloxacin antibacterial activity against Staphylococcus aureus SA1199B mutant overexpressing NorA at 128 ug/ml by disk diffusion method; assay type: functional; in short: as §2
[9] = test system: Staphylococcus aureus; assay: Increase in 5 ug sparfloxacin antibacterial activity against Staphylococcus aureus SA1199B mutant overexpressing NorA at 128 ug/ml by disk diffusion method; assay type: functional; in short: as §2
[10] = test system: Staphylococcus aureus; assay: Increase in 64 ug/ml Norfloxacin antibacterial activity against Staphylococcus aureus SA1199B mutant overexpressing NorA at 128 ug/ml by checker board method; assay type: functional
[11] = test system: Staphylococcus aureus; assay: Increase in 5 ug levofloxacin antibacterial activity against Staphylococcus aureus SA1199B mutant overexpressing NorA at 128 ug/ml by disk diffusion method; assay type: functional; in short: as §2
[12] = test system: Staphylococcus aureus; assay: Increase in 5 ug ciprofloxacin antibacterial activity against Staphylococcus aureus SA1199B mutant overexpressing NorA at 128 ug/ml by disk diffusion method; assay type: functional; in short: as §2
[13] = test system: Staphylococcus aureus; assay: Increase in 2 ug/ml Norfloxacin antibacterial activity against wild type Staphylococcus aureus SA1199 at 128 ug/ml by checker board method; assay type: functional
[14] = test system: Staphylococcus aureus; assay: Antibacterial activity against Staphylococcus aureus; assay type: functional
In short: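 Tube broth dilution MIC against SA-1199 and NorA-overproducing SA-1199B in Mueller-Hinton broth with 20 μg/ml Ca²⁺ and 10 μg/ml Mg²⁺. Inoculum was a 4–5 h 37°C culture diluted 1/10 (≈10⁶ CFU/ml). Compound range was 512 to 1 μg/ml, dissolved in DMSO (final ≤4%).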

Row | Compound | Activity [1] [%] | Drug uptake [2] [ng/mg] | Drug uptake [3] [ng/mg] | inhibition zone (IZ) [4] [mm] | inhibition zone (IZ) [5] [mm] | Activity [6] [%] | inhibition zone (IZ) [7] [mm] | inhibition zone (IZ) [8] [mm] | inhibition zone (IZ) [9] [mm] | MIC [10] [µg/mL] | inhibition zone (IZ) [11] [mm] | inhibition zone (IZ) [12] [mm] | MIC [13] [µg/mL] | MIC [14] [µg/mL]
1 | [O-][S+](Cc1nc2ccccc2n2cccc12)c1nc2ccccc2[nH]1 (stereo unspecified) | 10 | 400 | 270 | 23 | 25 | 40 | 28 | 10 | 28 | 16 | 24 | 19 | 1 | > 512
2 | Cn1ccnc1[S+]([O-])Cc1nc2ccccc2n2cccc12 (stereo unspecified) | – | – | – | 19 | 25 | – | 27 | 6 | 27 | 32 | 22 | 14 | 2 | > 512
3 | COc1ccc2[nH]c([S+]([O-])Cc3nc4cc(OC)ccc4n4cccc34)nc2c1 (stereo unspecified) | 10 | 400 | 270 | 25 | 27 | 40 | 28 | 16 | 29 | 8 | 24 | 24 | 1 | > 512
4 | COc1ccc2c(c1)nc([S+]([O-])Cc1nc3ccccc3n3cccc13)c1cccn12 (stereo unspecified) | – | – | – | 19 | 25 | – | 27 | 6 | 27 | 32 | 22 | 17 | 2 | > 512
5 | COc1ccc2[nH]c([S+]([O-])Cc3nc4ccc(Cl)cc4n4cccc34)nc2c1 (stereo unspecified) | 10 | 400 | 270 | 21 | 25 | 40 | 27 | 10 | 27 | 16 | 23 | 19 | 1 | > 512
6 | [O-][S+](Cc1nc2ccccc2n2cccc12)c1ncc[nH]1 (stereo unspecified) | – | – | – | 19 | 25 | – | 27 | 6 | 27 | 32 | 22 | 15 | 2 | > 512
7 | Cn1c([S+]([O-])Cc2nc3ccccc3n3cccc23)nc2ccccc21 (stereo unspecified) | – | – | – | 20 | 25 | – | 27 | 6 | 27 | 32 | 23 | 15 | 2 | > 512
8 | COc1ccc2[nH]c([S+]([O-])Cc3nc4ccccc4n4cccc34)nc2c1 (stereo unspecified) | 10 | 400 | 270 | 25 | 26 | 40 | 28 | 15 | 27 | 8 | 24 | 24 | 1 | > 512
9 | [O-][S+](Cc1nc2ccccc2n2cccc12)c1ccccn1 (stereo unspecified) | – | – | – | 20 | 25 | – | 27 | 6 | 27 | 32 | 22 | 17 | 2 | > 512
